Compound activity (PubChem BioAssay)
Most compounds without a hit are left out; they make up all but 1% or so of the library.
B2AR ag – beta2AR agonists driving receptor internalization, primary screen, cell-based, FAP fluorogen, flow cytometry; response, % (no concentration beside the values); Am2.2-beta2AR cells; AID 504454, 2011; 0.43% of 340,000 active; Beta-2 adrenergic receptor (Homo sapiens), P07550;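 active = response above a set limit, near 3 SD of response in nonfluorescent compounds, cut at about 42% in these data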
Target sequence (P07550 whole entry, looked up): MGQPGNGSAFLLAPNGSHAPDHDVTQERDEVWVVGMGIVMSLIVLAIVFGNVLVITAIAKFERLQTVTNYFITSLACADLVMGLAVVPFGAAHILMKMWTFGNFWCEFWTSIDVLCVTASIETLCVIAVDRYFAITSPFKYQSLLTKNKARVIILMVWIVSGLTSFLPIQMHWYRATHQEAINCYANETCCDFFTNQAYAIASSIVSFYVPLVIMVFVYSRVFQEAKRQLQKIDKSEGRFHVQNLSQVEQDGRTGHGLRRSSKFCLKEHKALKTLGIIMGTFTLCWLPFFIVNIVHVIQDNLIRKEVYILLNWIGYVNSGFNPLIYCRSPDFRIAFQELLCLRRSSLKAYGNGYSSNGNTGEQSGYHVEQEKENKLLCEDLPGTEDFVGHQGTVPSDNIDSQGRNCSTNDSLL
UPR XBP1 act – activators of adaptive XBP1 UPR arm, primary screen, cell-based, CHO-XBP1 luciferase reporter, luminescence, uHTS. IRE1-XBP1 UPR activation; percent of tunicamycin response, DMSO as zero. activation, % at 20 µM. 0.33% of 330,000 active. AID 463104, 2010;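 active = versus positive control, 20 µM dose yields 30% or more activation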
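assay system = CHO-XBP1 luciferase reporter cells | amount = 1000 cells/well | buffer or medium = F12 plus 10% FBS | compound dosing = single point, 20 µM final compound, 1% DMSO | incubation = 16-18 h cell attachment at 37 °C, then 6 h compound exposure | detection = Steady-Glo luminescence read | controls = tunicamycin 10 µg/mL and vehicle-only wells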
CHOP UPR activ – activators of apoptotic CHOP UPR arm, primary screen, cell-based, CHO-CHOP luciferase reporter, luminescence, uHTS | 0.34% of 330,000 active | AID 449763, 2010 | activation, % at 10 µM | UPR activation; percent of tunicamycin response over DMSO baseline;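 active = at 10 µM dose, activation of 40% or more, normalized to positive control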
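Material: CHO-CHOP cells, stable luciferase reporter of PERK-eIF2a-CHOP signalling; quantity: 500 reporter cells seeded per well; buffer or medium: F12 medium containing 10% fetal bovine serum; compound: one dose, 10 µM in 0.5% DMSO; incubation: 6 h compound treatment, 37 °C; measured by: Steady-Glo luciferase luminescence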
T cell modulator – modulators of CD8 T cell-vesicle binding, primary screen, mouse 2C CD8+ T cells, flow cytometry; 2C CD8+ T cell-vesicle binding; active compounds read low; response (vesicle binding), % at 7 µM; 0.068% of 330,000 active; AID 2052, 2009;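 active = response, share of CD8 T cells binding vesicles, and their 90th percentile fluorescence all below set limits, cut at about 80% in these data, passing the limit was not always enough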;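 note: values below 100% mean blocked vesicle binding to the CD8+ T cells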
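System: murine 2C transgenic CD8+ T lymphocytes; also added: QL9-loaded Drosophila micro-vesicles; times: binding 1.5 h at 37 °C; measured by: flow cytometry, PE anti-B7-1 (FL2) versus Alexa647 anti-CD8 (FL8), PFA-fixed; control set: Peptide-free naked vesicles (low) and QL9 vesicles with 0.7% DMSO vehicle (high)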
XBP1 UPR conf – IRE1-XBP1 UPR arm activators, confirmation, cell-based, CHO-XBP1 luciferase reporter, luminescence, single concentration; shares compounds with UPR XBP1 act; activation, % at 20 µM; 63% of 1,000 active; AID 485299, 2010;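 active = reporter signal at least 30% of the positive control's activation in two or more of four replicate wells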
B2AR ag CP1 – beta2AR agonists via receptor internalization, confirmation, cell-based, FAP fluorogen, flow cytometry, single point, cherry pick 1; shares compounds with B2AR ag; Am2.2-beta2AR cells, FAP surface receptor; active compounds read low; percent response (surface receptor), % at 10 µM; 25% of 1,100 active; AID 540358, 2011;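 active = surface receptor percent response at or below 58%, roughly 3 SD from nonfluorescent compounds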
B2AR FAP counter – flagged in Am2.2 fluorescence counterscreen for beta-2AR agonists. Am2.2 cells, FAP fluorogen flow cytometry; active compounds read low. AID 588765. 1,100 tested, under 10 active. shares compounds with B2AR ag. calls only at 10 µM;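 active = percent response below a set limit in fluorescence channel 1 and below 50% in channel 8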
Each line names hits and unclear results; the compound was inactive in the other large screens (follow-up assays come after a bar, where shown).

FC(F)(F)c1nnc2c(Sc3ccccc3)nc3ccccc3n12	none
CC#CC[N+](C)(C)CCCCCCCC	none
CC(=O)C1=C(C)Nc2ncnn2C1c1ccc(C)cc1 (stereo unspecified)	none
Cc1ccc(OCCn2c(=S)[nH]c3ccccc32)c(C(C)C)c1	B2AR ag 69 | B2AR ag CP1 inactive | B2AR FAP counter inactive
CCS(=O)(=O)CCn1c([N+](=O)[O-])cnc1C	none | B2AR ag CP1 inactive | B2AR FAP counter inactive
CCN1CCN(c2ccc(NC(=O)c3ccc(Br)o3)cc2)CC1	none (no result: T cell modulator) | B2AR ag CP1 inactive | B2AR FAP counter inactive
Cc1ccc(N(C(C)C(=O)O)S(=O)(=O)c2c(C)[nH]c(=O)[nH]c2=O)cc1 (stereo unspecified)	none
COc1ccc(S(=O)(=O)N(Cc2ccco2)Cc2cc3ccccc3[nH]c2=O)cc1	none | B2AR ag CP1 inactive | B2AR FAP counter inactive
O=C(CN1CCN(Cc2ccccc2)CC1)Nc1ccc(N2CCOCC2)cc1	B2AR ag 50 | B2AR ag CP1 inactive | B2AR FAP counter inactive
Cc1cccc(OCc2n(CC(=O)OC3CC(C)CCC3C(C)C)c3ccccc3[n+]2C)c1 (stereo unspecified)	UPR XBP1 act 32 | XBP1 UPR conf inactive | B2AR ag CP1 inactive | B2AR FAP counter inactive
Cc1ccc(Nc2nc(-c3c(C)nc4ccccn34)cs2)cc1	B2AR ag 43, UPR XBP1 act 41 | XBP1 UPR conf 35 | B2AR ag CP1 inactive | B2AR FAP counter inactive
CCc1cc(C(=O)c2ccc(OC)cc2)c(NC(=O)CCC(=O)O)s1	none
COC(=O)c1ccc(C2/C(=C(\O)c3ccc(OC)c(C)c3)C(=O)C(=O)N2c2cc(C)on2)cc1 (stereo unspecified)	none
CC1(C)Cc2c(c(N3CCCC3)nc3sc4c(N5CCN(CCO)CC5)ncnc4c23)CO1	B2AR ag 71 | B2AR ag CP1 46 | B2AR FAP counter inactive
CCOC(=O)c1nnn(CC(=O)Nc2cccc(Cl)c2C)c1C(=O)OCC	B2AR ag 70 | B2AR ag CP1 inactive | B2AR FAP counter inactive
O=C(c1ccc([N+](=O)[O-])o1)N1CCN(Cc2ccccc2)CC1	none
O=C(COc1ccc(S(=O)(=O)N2CCOCC2)cc1)Nc1ccccc1Cl	none | B2AR ag CP1 inactive | B2AR FAP counter inactive
O=C(CCl)N(O)c1ccc(C=Cc2ccccc2)cc1	none (no result: UPR XBP1 act, CHOP UPR activ, T cell modulator)
Cn1c(COc2ccccc2O)[n+](C)c2ccccc21	none
CNC(=S)N/N=C1\C(=O)c2cccc3cccc1c23	UPR XBP1 act 33 | XBP1 UPR conf inactive | B2AR ag CP1 inactive | B2AR FAP counter inactive
CN(CC(=O)N1CCN(c2ccccn2)CC1)S(=O)(=O)c1ccccc1	B2AR ag 51 | B2AR ag CP1 inactive | B2AR FAP counter inactive
CN(CC(=O)N1CCN(c2ncccn2)CC1)S(=O)(=O)c1ccc(Cl)cc1	B2AR ag 112 | B2AR ag CP1 28 | B2AR FAP counter inactive
CCCCCCCCCCOC(=O)Cn1c(COc2ccccc2OC)[n+](C)c2ccccc21	UPR XBP1 act 77 | XBP1 UPR conf 52 | B2AR ag CP1 inactive | B2AR FAP counter inactive
CCOP(=O)(OCC)C(Nc1ccccc1)c1cccnc1 (stereo unspecified)	none
CCc1cccc(Nc2cnn(C34C[C@@H]5C[C@@H](CC(CC(=O)O)(C5)C3)C4)c(=O)c2Cl)c1	none
Cn1nnnc1Sc1ncnc2scc(-c3ccc(Cl)cc3)c12	B2AR ag 85, UPR XBP1 act 46 | XBP1 UPR conf 113 | B2AR ag CP1 6.3 | B2AR FAP counter inactive
CCCCOc1ccc(C(=O)OCC(=O)NC2CCCC2)cc1	none
Nc1c(S(=O)(=O)c2cccs2)c2nc3ccccc3nc2n1Cc1ccccc1	none
COC(=O)Cn1c(=O)c(C)nc2ccccc21	none
COc1ccc(CCNCC(O)COc2ccc(OC)cc2C(C)(C)C)cc1 (stereo unspecified)	B2AR ag 45 | B2AR ag CP1 inactive | B2AR FAP counter inactive
CCCC(=O)N1CCN(c2ccc(NC(=O)c3ccc(Br)o3)cc2)CC1	none | B2AR ag CP1 inactive | B2AR FAP counter inactive
N=c1n(CC(=O)c2ccc([N+](=O)[O-])cc2)c2ccccc2n1Cc1ccccc1	B2AR ag 98, UPR XBP1 act 140 | XBP1 UPR conf inactive | B2AR ag CP1 40 | B2AR FAP counter inactive
CN1C(=O)c2ccccc2C(C(=O)NCC2CCCO2)C1c1c[nH]c2ccccc12 (stereo unspecified)	none
Cc1ccc(C(=O)c2cc(C)sc2N)cc1	none
O=C(COC(=O)c1cc(S(=O)(=O)N2CCOCC2)ccc1O)Nc1cc(S(=O)(=O)N2CCCC2)ccc1Cl	none
CCCCC(=O)N1CC(=O)Nc2ccc(F)cc2C1c1ccc(F)cc1 (stereo unspecified)	none
O=C(COc1ccc(S(=O)(=O)N2CCOCC2)cc1)Nc1ccccc1F	none | B2AR ag CP1 inactive | B2AR FAP counter inactive
COc1ccccc1NS(=O)(=O)c1cc(N2Cc3ccccc3C2=N)ccc1N1CCOCC1	none
O=C(Nc1ccc(N2CCN(C(=O)c3ccccc3)CC2)cc1)c1ccc(Br)o1	none | B2AR ag CP1 inactive | B2AR FAP counter inactive
CCCc1cc(=O)oc2c(C)c(OCC(=O)NC3CCN(Cc4ccccc4)CC3)ccc12	none
Cc1ccc(Cn2c(N)c(S(=O)(=O)c3cccs3)c3nc4ccccc4nc32)cc1	B2AR ag 52 | B2AR ag CP1 inactive | B2AR FAP counter inactive
Cc1ccc(CNc2ccc([N+](=O)[O-])cc2C(N)=O)cc1	none
N=c1n(CC(=O)c2ccc([N+](=O)[O-])cc2)c2ccccc2n1Cc1ccc(Cl)cc1	B2AR ag 91, UPR XBP1 act 165 | XBP1 UPR conf 59 | B2AR ag CP1 37 | B2AR FAP counter inactive
O=S(=O)(NCc1ccccc1)c1cccc2nonc12	none
O=c1[nH]c2ccccc2cc1CN(Cc1ccco1)S(=O)(=O)c1ccccc1	none | B2AR ag CP1 inactive | B2AR FAP counter inactive
COc1ccc(-c2nc3scc(-c4ccc(OC)c(OC)c4)c3c(=O)o2)cc1	B2AR ag 51, UPR XBP1 act 41 | XBP1 UPR conf 47 | B2AR ag CP1 inactive | B2AR FAP counter inactive
CCCn1nc(C(=O)NC2CCCCCC2)c2ccccc2c1=O	none
CCC(=O)Nc1cc(-c2nn(C)c(=O)c3ccccc23)ccc1OC	none
